Assay results taken from ChEMBL document CHEMBL1131930, “Synthetic [5,5] trans-fused indane lactones as inhibitors of thrombin” (Bioorg Med Chem Lett, 1999).

Key:
Homo sapiens = species on record: Homo sapiens; assay: Activated partial thromboplastin time (APTT) 2x control using human plasma; NE=no significant effect at 100 uM; assay type: functional, cell-free
Outline: (§1)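 Human plasma clotting; test compound added with a preincubation step before APTT measurement. The value is the compound concentration required to double the activated partial thromboplastin time. Lines with no significant effect were tested up to 100 µM.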

Prothrombin [1] = molecular target: T1, Prothrombin (Homo sapiens, UniProt P00734); assay: Inhibitory activity against human thrombin was determined
[2] = Activated partial thromboplastin time (APTT) 2x control using human plasma; assay type: functional; outline: as §1
Prothrombin [3] = molecular target: T1, Prothrombin
[4] = Selectivity was determined
[5] = molecular target: Serine protease 1 (Homo sapiens) (UniProt P07477); assay: Inhibitory activity against protease trypsin was determined
Serine protease 1 (Homo sapiens), sequence (P07477 whole entry): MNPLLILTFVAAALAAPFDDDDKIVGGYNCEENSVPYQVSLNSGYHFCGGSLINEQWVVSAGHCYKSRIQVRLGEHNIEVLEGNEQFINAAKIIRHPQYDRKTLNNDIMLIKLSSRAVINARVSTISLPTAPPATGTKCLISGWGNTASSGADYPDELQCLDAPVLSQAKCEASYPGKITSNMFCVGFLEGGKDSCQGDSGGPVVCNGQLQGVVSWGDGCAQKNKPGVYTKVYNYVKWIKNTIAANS

SMILES | APTT (Homo sapiens) | IC50 (Prothrombin [1]) [nM] | APTT [2] [µM] | K obs / 1 (Prothrombin [3]) [M⁻¹ s⁻¹] | Selectivity [4] | K obs / 1 [5] [M⁻¹ s⁻¹]
C/N=C(/N)CCCC[C@H]1C(=O)O[C@H]2Cc3ccc(-c4ccc(O)cc4)cc3[C@@H]21 | No effect |  |  |  |  | 
N=C(N)CCCCC1C(=O)O[C@H]2Cc3ccccc3[C@H]12 (some centres undefined) |  | 77 | 100 | 4200 |  | 
N=C(N)CCCCC1C(=O)O[C@H]2Cc3cc(-c4ccccc4)ccc3[C@H]12 (some centres undefined) |  |  | 50 | 48000 | 2.4 | 20000
COc1cccc(-c2ccc3c(c2)C[C@@H]2OC(=O)C(CCCCC(=N)N)[C@@H]32)c1 (some centres undefined) |  |  | 25 | 96000 | 2.7 | 36000
CNC(=N)CCCC[C@H]1C(=O)O[C@H]2Cc3ccc(-c4ccc(O)cc4)cc3[C@@H]21 |  | 1600 |  |  |  | 
N=C(N)CCC[C@H]1C(=O)O[C@H]2Cc3ccccc3[C@@H]21 |  | 600 |  |  |  | 
COc1cccc(-c2ccc3c(c2)C[C@@H]2OC(=O)C(C)(CCCCC(=N)N)[C@@H]32)c1 (some centres undefined) | No effect | 1800 |  |  |  | 
N=C(N)CCCCC1C(=O)O[C@H]2Cc3ccc(-c4ccccc4)cc3[C@H]12 (some centres undefined) |  |  | 60 | 490000 |  | 
CCN(CC)C(=O)c1cccc(-c2ccc3c(c2)C[C@@H]2OC(=O)C(CCCCC(=N)N)[C@@H]32)c1 (some centres undefined) |  |  | 4 | 420000 | 1.9 | 220000
N=C(N)CCCCC1C(=O)O[C@H]2Cc3cc(-c4cccc(-c5ccccc5)c4)ccc3[C@H]12 (some centres undefined) | No effect |  |  | 160000 |  | 
NC(N)=NCCC[C@H](NC(=O)[C@H]1CCCN1C(=O)[C@H](N)Cc1ccccc1)C(=O)CCl |  |  |  | 1.6e+07 |  | 
N=C(N)CCCCC1C(=O)O[C@H]2Cc3ccc(-c4ccc(O)cc4)cc3[C@H]12 (some centres undefined) |  | 9 | 42 | 270000 |  | 
N=C(N)CCCCC1C(=O)O[C@H]2Cc3ccc(-c4cccc(-c5ccccc5)c4)cc3[C@H]12 (some centres undefined) |  |  | 85 | 3.8e+06 | 35 | 110000
N=C(N)CCCCC1C(=O)O[C@H]2Cc3cc(-c4ccc(O)cc4)ccc3[C@H]12 (some centres undefined) |  |  | 27 | 33000 |  | 
NC(N)=NCCC[C@H](NC(=O)[C@@H]1CCCN1C(=O)[C@H](N)Cc1ccccc1)C(=O)CCl |  |  | 1.8 |  |  | 
CCN(CC)C(=O)c1cccc(-c2ccc3c(c2)[C@@H]2C(CCCCC(=N)N)C(=O)O[C@H]2C3)c1 (some centres undefined) |  |  | 40 | 1.1e+07 | 55 | 200000
